ChEMBL document CHEMBL4400581, “First Example of Catalytic Synthesis of Difurazanohexahydrohexaazapyrenes and in Vitro Study of Their Antitumor Activity” (2019)

Experiments:
[1] = system: K562; experiment: Cytotoxicity against human K562 cells by MTT assay; format: functional
Procedure, shortened: (§1)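 Cytotoxicity was measured by MTT assay across a range of concentrations in human tumour lines, with etoposide as the reference drug. Results are expressed as CC50.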

[2] = system: HeLa; experiment: Cytotoxicity against human HeLa cells by MTT assay; format: functional; procedure, shortened: as §1
[3] = system: Jurkat; experiment: Cytotoxicity against human Jurkat cells by MTT assay; format: functional; procedure, shortened: as §1
[4] = system: U-937; experiment: Cytotoxicity against human U937 cells by MTT assay; format: functional; procedure, shortened: as §1
[5] = system: U-937; experiment: Induction of apoptosis in human U937 cells assessed as necrotic cells at 0.05 uM measured after 24 hrs by Annexin alexa fluor 488/7AAD staining based flow cytometry (reference value: 0.19%); format: functional
[6] = system: U-937; experiment: Cell cycle arrest in human U937 cells assessed as accumulation at G2/G1 phase at 0.05 uM measured after 24 hrs by propidium iodide staining based assay (reference value: 1.98%); format: functional
[7] = system: U-937; experiment: Cell cycle arrest in human U937 cells assessed as accumulation at sub-G1 phase at 0.025 uM measured after 24 hrs by propidium iodide staining based assay (reference value: 0.01%); format: functional
Procedure, shortened: (§2)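 U937 cells were exposed to the test agent at 0.2, 0.1, 0.05 or 0.025 μM for 24 h alongside an untreated control. DNA content was measured by propidium iodide staining and flow cytometry, giving the G0/G1, S and G2+M fractions and the hypodiploid pre-G0 (sub-G1) population. Values are means ± SD of three independent experiments, compared with control (p < 0.05, p < 0.01).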

[8] = system: U-937; experiment: Induction of apoptosis in human U937 cells assessed as late apoptotic cells at 0.025 uM measured after 24 hrs by Annexin alexa fluor 488/7AAD staining based flow cytometry (reference value: 0.05%); format: functional
[9] = system: U-937; experiment: Cell cycle arrest in human U937 cells assessed as accumulation at super-G2 phase at 0.05 uM measured after 24 hrs by propidium iodide staining based assay (reference value: 0.45%); format: functional
[10] = system: U-937; experiment: Cell cycle arrest in human U937 cells assessed as accumulation at G2 phase at 0.1 uM measured after 24 hrs by propidium iodide staining based assay (reference value: 10.7%); format: functional; procedure, shortened: as §2
[11] = system: U-937; experiment: Induction of apoptosis in human U937 cells assessed as early apoptotic cells at 0.025 uM measured after 24 hrs by Annexin alexa fluor 488/7AAD staining based flow cytometry (reference value: 1.45%); format: functional
[12] = system: U-937; experiment: Induction of apoptosis in human U937 cells assessed as early apoptotic cells at 0.2 uM measured after 24 hrs by Annexin alexa fluor 488/7AAD staining based flow cytometry (reference value: 1.45%); format: functional
[13] = system: U-937; experiment: Cell cycle arrest in human U937 cells assessed as accumulation at S phase at 0.025 uM measured after 24 hrs by propidium iodide staining based assay (reference value: 45.88%); format: functional; procedure, shortened: as §2
[14] = system: U-937; experiment: Cell cycle arrest in human U937 cells assessed as accumulation at super-G2 phase at 0.2 uM measured after 24 hrs by propidium iodide staining based assay (reference value: 0.45%); format: functional
[15] = system: U-937; experiment: Cell cycle arrest in human U937 cells assessed as accumulation at G1 phase at 0.05 uM measured after 24 hrs by propidium iodide staining based assay (reference value: 41.98%); format: functional; procedure, shortened: as §2
[16] = system: U-937; experiment: Induction of apoptosis in human U937 cells assessed as necrotic cells at 0.2 uM measured after 24 hrs by Annexin alexa fluor 488/7AAD staining based flow cytometry (reference value: 0.19%); format: functional
[17] = system: U-937; experiment: Cell cycle arrest in human U937 cells assessed as accumulation at G2 phase at 0.05 uM measured after 24 hrs by propidium iodide staining based assay (reference value: 10.7%); format: functional; procedure, shortened: as §2
[18] = system: U-937; experiment: Cell cycle arrest in human U937 cells assessed as accumulation at S phase at 0.1 uM measured after 24 hrs by propidium iodide staining based assay (reference value: 45.88%); format: functional; procedure, shortened: as §2
[19] = system: U-937; experiment: Induction of apoptosis in human U937 cells assessed as live cells at 0.025 uM measured after 24 hrs by Annexin alexa fluor 488/7AAD staining based flow cytometry (reference value: 98.31%); format: functional
[20] = system: U-937; experiment: Cell cycle arrest in human U937 cells assessed as accumulation at sub-G1 phase at 0.05 uM measured after 24 hrs by propidium iodide staining based assay (reference value: 0.01%); format: functional; procedure, shortened: as §2
[21] = system: U-937; experiment: Cell cycle arrest in human U937 cells assessed as accumulation at G1 phase at 0.2 uM measured after 24 hrs by propidium iodide staining based assay (reference value: 41.98%); format: functional; procedure, shortened: as §2
[22] = system: U-937; experiment: Induction of apoptosis in human U937 cells assessed as necrotic cells at 0.1 uM measured after 24 hrs by Annexin alexa fluor 488/7AAD staining based flow cytometry (reference value: 0.19%); format: functional
[23] = system: U-937; experiment: Induction of apoptosis in human U937 cells assessed as live cells at 0.2 uM measured after 24 hrs by Annexin alexa fluor 488/7AAD staining based flow cytometry (reference value: 98.31%); format: functional
[24] = system: U-937; experiment: Induction of apoptosis in human U937 cells measured after 24 hrs by Annexin alexa fluor 488/7AAD staining based flow cytometry; format: functional, cell-based
Procedure, shortened: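 Treated U937 cells were stained with annexin V Alexa Fluor 488 and 7AAD. Fluorescence intensity was read by flow cytometry, with etoposide run as the reference drug.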

[25] = system: U-937; experiment: Cell cycle arrest in human U937 cells assessed as accumulation at G2/G1 phase at 0.1 uM measured after 24 hrs by propidium iodide staining based assay (reference value: 1.98%); format: functional
[26] = system: U-937; experiment: Cell cycle arrest in human U937 cells assessed as accumulation at G2/G1 phase at 0.2 uM measured after 24 hrs by propidium iodide staining based assay (reference value: 1.98%); format: functional
[27] = system: U-937; experiment: Cell cycle arrest in human U937 cells assessed as accumulation at G2/G1 phase at 0.025 uM measured after 24 hrs by propidium iodide staining based assay (reference value: 1.98%); format: functional
[28] = system: U-937; experiment: Cell cycle arrest in human U937 cells assessed as accumulation at super-G2 phase at 0.1 uM measured after 24 hrs by propidium iodide staining based assay (reference value: 0.45%); format: functional
[29] = system: U-937; experiment: Cell cycle arrest in human U937 cells assessed as accumulation at G2 phase at 0.025 uM measured after 24 hrs by propidium iodide staining based assay (reference value: 10.7%); format: functional; procedure, shortened: as §2
[30] = system: U-937; experiment: Cell cycle arrest in human U937 cells assessed as accumulation at sub-G1 phase at 0.1 uM measured after 24 hrs by propidium iodide staining based assay (reference value: 0.01%); format: functional; procedure, shortened: as §2
[31] = system: U-937; experiment: Cell cycle arrest in human U937 cells assessed as accumulation at G1 phase at 0.1 uM measured after 24 hrs by propidium iodide staining based assay (reference value: 41.98%); format: functional; procedure, shortened: as §2
[32] = system: U-937; experiment: Induction of apoptosis in human U937 cells assessed as live cells at 0.05 uM measured after 24 hrs by Annexin alexa fluor 488/7AAD staining based flow cytometry (reference value: 98.31%); format: functional
[33] = system: U-937; experiment: Cell cycle arrest in human U937 cells assessed as accumulation at G2 phase at 0.2 uM measured after 24 hrs by propidium iodide staining based assay (reference value: 10.7%); format: functional; procedure, shortened: as §2
[34] = system: U-937; experiment: Cell cycle arrest in human U937 cells assessed as accumulation at super-G2 phase at 0.025 uM measured after 24 hrs by propidium iodide staining based assay (reference value: 0.45%); format: functional
[35] = system: U-937; experiment: Cell cycle arrest in human U937 cells assessed as accumulation at S phase at 0.2 uM measured after 24 hrs by propidium iodide staining based assay (reference value: 45.88%); format: functional; procedure, shortened: as §2
[36] = system: U-937; experiment: Induction of apoptosis in human U937 cells assessed as live cells at 0.1 uM measured after 24 hrs by Annexin alexa fluor 488/7AAD staining based flow cytometry (reference value: 98.31%); format: functional
[37] = system: U-937; experiment: Cell cycle arrest in human U937 cells assessed as accumulation at G1 phase at 0.025 uM measured after 24 hrs by propidium iodide staining based assay (reference value: 41.98%); format: functional; procedure, shortened: as §2
[38] = system: U-937; experiment: Induction of apoptosis in human U937 cells assessed as early apoptotic cells at 0.1 uM measured after 24 hrs by Annexin alexa fluor 488/7AAD staining based flow cytometry (reference value: 1.45%); format: functional
[39] = system: U-937; experiment: Induction of apoptosis in human U937 cells assessed as necrotic cells at 0.025 uM measured after 24 hrs by Annexin alexa fluor 488/7AAD staining based flow cytometry (reference value: 0.19%); format: functional
[40] = system: U-937; experiment: Induction of apoptosis in human U937 cells assessed as late apoptotic cells at 0.05 uM measured after 24 hrs by Annexin alexa fluor 488/7AAD staining based flow cytometry (reference value: 0.05%); format: functional
[41] = system: U-937; experiment: Induction of apoptosis in human U937 cells assessed as late apoptotic cells at 0.1 uM measured after 24 hrs by Annexin alexa fluor 488/7AAD staining based flow cytometry (reference value: 0.05%); format: functional
[42] = system: U-937; experiment: Cell cycle arrest in human U937 cells assessed as accumulation at sub-G1 phase at 0.2 uM measured after 24 hrs by propidium iodide staining based assay (reference value: 0.01%); format: functional; procedure, shortened: as §2
[43] = system: U-937; experiment: Induction of apoptosis in human U937 cells assessed as late apoptotic cells at 0.2 uM measured after 24 hrs by Annexin alexa fluor 488/7AAD staining based flow cytometry (reference value: 0.05%); format: functional
[44] = system: U-937; experiment: Induction of apoptosis in human U937 cells assessed as early apoptotic cells at 0.05 uM measured after 24 hrs by Annexin alexa fluor 488/7AAD staining based flow cytometry (reference value: 1.45%); format: functional
[45] = system: U-937; experiment: Cell cycle arrest in human U937 cells assessed as accumulation at S phase at 0.05 uM measured after 24 hrs by propidium iodide staining based assay (reference value: 45.88%); format: functional; procedure, shortened: as §2

SMILES: C1CCC(N2CN3c4nonc4N4CN(C5CCCC5)CN5c6nonc6N(C2)C3C45)C1 (stereo not given)
- Activity [1]: Dose-dependent effect
- CC50 [1]: 640 nM
- Activity [2]: Dose-dependent effect
- CC50 [2]: 980 nM
- Activity [3]: Dose-dependent effect
- CC50 [3]: 510 nM
- Activity [4]: Dose-dependent effect
- CC50 [4]: 570 nM

SMILES: C1CC2CC1CC2N1CN2c3nonc3N3CN(C4CC5CCC4C5)CN4c5nonc5N(C1)C2C34 (stereo not given)
- Activity [5]: 1.4%
- Activity [6]: 1.93%
- Activity [7]: 6.37%
- Activity [8]: 16.54%
- Activity [9]: 2.07%
- Activity [10]: 2.83%
- Activity [11]: 10.44%
- Activity [12]: 19.35%
- Activity [13]: 48.65%
- Activity [14]: 1.38%
- Activity [15]: 30.09%
- Activity [16]: 4.4%
- Activity [17]: 3.29%
- Activity [18]: 32.87%
- Activity [1]: Dose-dependent effect
- CC50 [1]: 210 nM
- Activity [19]: 71.74%
- Activity [20]: 11.01%
- Activity [21]: 17.74%
- Activity [2]: Dose-dependent effect
- CC50 [2]: 320 nM
- Activity [22]: 1.31%
- Activity [23]: 23.18%
- Activity [24]: Dose-dependent effect
- Activity [25]: 1.98%
- Activity [26]: 1.91%
- Activity [27]: 1.98%
- Activity [28]: 0.94%
- Activity [29]: 4.11%
- Activity [30]: 16.73%
- Activity [3]: Dose-dependent effect
- CC50 [3]: 160 nM
- Activity [31]: 34.01%
- Activity [32]: 60.65%
- Activity [33]: 3.12%
- Activity [34]: 2.28%
- Activity [35]: 38.89%
- Activity [36]: 42.25%
- Activity [4]: Dose-dependent effect
- CC50 [4]: 110 nM
- Activity [37]: 35.15%
- Activity [38]: 15.52%
- Activity [39]: 1.28%
- Activity [40]: 27.01%
- Activity [41]: 40.93%
- Activity [42]: 20.66%
- Activity [43]: 53.07%
- Activity [44]: 10.94%
- Activity [45]: 41.7%

SMILES: C1CCC(N2CN3c4nonc4N4CN(C5CCCCC5)CN5c6nonc6N(C2)C3C45)CC1 (stereo not given)
- Activity [1]: Dose-dependent effect
- CC50 [1]: 590 nM
- Activity [2]: Dose-dependent effect
- CC50 [2]: 1040 nM
- Activity [3]: Dose-dependent effect
- CC50 [3]: 530 nM
- Activity [4]: Dose-dependent effect
- CC50 [4]: 540 nM
